UCH37 DUB inh: inhibitors of human deubiquitinating enzyme UCH37; Q9Y5K5; actives 0.33% (n = 330,000); purified proteasome/UCH37, Ub-AMC cleavage fluorescence; inhibition, % (no concentration beside the values);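 active = mean inhibition over replicate wells above about 20%, limit read from the data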;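 note: 0% = compound-free wells with enzyme and 100% = wells lacking proteasome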
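Reagent: Ub-AMC substrate; assay system: Proteasome-associated human UCH37 deubiquitinase; controls: no-proteasome and no-compound wells; read-out: % inhibition of Ub-AMC cleavage fluorescence; timing: 30 min preincubation with enzyme, 25 min cleavage at room temperature; signal: AMC fluorescence from Ub-AMC cleavage, excitation 355 nm, emission 460 nm; buffer or medium: Tris-HCl pH 7.4 plus ovalbumin, ATP-MgCl2, DTT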
ATG4B inhibitor: blocks human ATG4B protease cleavage of LC3 substrate; Q9Y4P1; inhibition, % at 8.33 µM; actives 0.51% (n = 340,000); ATG4B cleavage of LC3-PLA2, NBD-HPC fluorescence, 1 h; AID 504462; in the data active = inhibition above about 40%
Target sequence (Q9Y4P1 whole entry, looked up): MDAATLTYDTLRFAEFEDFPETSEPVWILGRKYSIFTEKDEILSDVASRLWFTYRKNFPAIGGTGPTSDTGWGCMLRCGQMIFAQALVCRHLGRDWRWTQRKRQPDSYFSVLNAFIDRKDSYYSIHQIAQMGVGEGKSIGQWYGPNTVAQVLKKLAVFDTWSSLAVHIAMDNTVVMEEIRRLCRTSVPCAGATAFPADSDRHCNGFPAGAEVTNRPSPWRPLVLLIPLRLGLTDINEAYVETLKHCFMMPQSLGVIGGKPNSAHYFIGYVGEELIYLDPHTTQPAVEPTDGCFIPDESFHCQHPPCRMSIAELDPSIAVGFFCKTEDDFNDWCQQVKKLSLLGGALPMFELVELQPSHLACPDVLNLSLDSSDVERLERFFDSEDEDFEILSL
GRIN3A LBD mod: NR3A (human) ligand-binding domain modulation. Tm shift relative to glycine control, % at 25 µM. NR3A LBD differential scanning fluorimetry, Tm shift; 0% = protein alone, 100% = glycine-bound protein. actives 2.5% (n = 340,000);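 active = melting temperature shift of at least 10% of the positive control shift, at one fixed dose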
NadD inh: blocks S. aureus nicotinate mononucleotide adenylyltransferase. purified NadD enzyme, colorimetric absorbance read-out. inhibition, % at 20 µM. actives 0.78% (n = 360,000); in the data active = inhibition above about 26%
SENP1 inh: blocks the human SENP1 SUMO protease catalytic domain; Q9P0U3; recombinant SENP1 catalytic domain, CyPet-SUMO1-YPet FRET cleavage; inhibition, % at 10 µM; actives 0.21% (n = 360,000); AID 624204;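 active = inhibition at least 30% at 10 µM, raw YFP signal under a set limit, fluorescence ratio 0.5 to 1.5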;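 note: 0% = enzyme with DMSO and 100% = no enzyme wells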
Target sequence (Q9P0U3 419-644 limits assumed): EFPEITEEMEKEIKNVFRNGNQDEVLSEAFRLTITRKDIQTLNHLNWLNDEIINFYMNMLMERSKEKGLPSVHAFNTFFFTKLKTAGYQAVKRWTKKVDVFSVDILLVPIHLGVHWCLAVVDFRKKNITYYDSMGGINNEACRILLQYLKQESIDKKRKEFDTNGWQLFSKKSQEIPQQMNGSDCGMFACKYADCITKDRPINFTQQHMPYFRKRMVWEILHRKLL
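Material: hSENP1 catalytic domain, recombinant; medium: Tris pH 8 with BME, BSA, NP40 and catalase; compound: single concentration of 10 µM compound, 0.5% DMSO final; technique: FRET read of cyan and yellow fluorescence; timing: 50 min enzyme reaction, room temperature, light-protected; reagent: SFCypet-SUMO1-SFYpet substrate at 25 nM; control set: no-enzyme low, enzyme-DMSO high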
* hit, by the source's call; i = inactive; . = not tested or not shown. An excerpt weighted towards active compounds, which were near 3.6% of everything screened.

SMILES | UCH37 DUB inh | ATG4B inhibitor | GRIN3A LBD mod | NadD inh | SENP1 inh
O=c1c2sc3nc(N4CCOCC4)c4c(c3c2ncn1-c1ccccc1)CCCC4 | -24 | 21 | -2 | 0 | 1
Cc1ccc(NS(=O)(=O)c2ccc(C(=O)NCc3ccccn3)cc2)cc1 | 0 | -5 | 14* | -6 | 0
COc1ccc(OC)c(/C=C/c2ccc3cccc(O)c3n2)c1 | . | . | . | 11 | -85
OCc1nc2ccccc2n1N=Cc1cccs1 | 6 | . | . | . | .
COc1ccc(CN=Cc2[nH]c3ccc(Br)c(Cl)c3c2O)cc1 | 4 | -6 | -4 | 13 | -38
CC(C)Oc1cc(NC(=O)CS(=O)CC(=O)Nc2cccc(C(F)(F)F)c2)c(Cl)cc1Cl (stereo not drawn) | 1 | -20 | 26* | -10 | 0
COc1ccc(C(=O)/C=C/c2ccc(O)cc2)c(O)c1CC=C(C)C | 0 | 14 | 15* | -13 | 16
CN(C)c1ccc(C=NNC(=O)CSc2ccccn2)cc1 | -41 | . | . | . | .
c1ccc2c(c1)[nH]c1c3ccccc3sc21 | 1 | 6 | 24* | -2 | 2
FC(F)Sc1ccc(NC(=S)NC2CCCCC2)cc1 | 4 | 10 | 15* | 7 | 2
Clc1cccc(NN=Cc2ccc(N3CCOCC3)cc2)c1 | -23 | . | . | . | .
Cn1ncc2c(Nc3cccc(Cl)c3)nc(Nc3cccc(Cl)c3)nc21 | . | 8 | 31* | 0 | 0
CCc1nc(N)nc(N)c1-c1ccc(N(C)Cc2ccccc2)c([N+](=O)[O-])c1 | . | -4 | 13* | -3 | 1
Cc1cc(C)c2c3c(sc2n1)C1(CCSCC1)C(C#N)=C(N)O3 | 0 | -9 | 16* | 12 | -2
Cc1ccccc1C=NNc1nc2ccccc2c(=O)n1O | 3 | . | . | . | .
CN(C)c1ccc(C=Nn2c(C3CCCCC3)n[nH]c2=S)cc1 | 4 | . | . | . | .
Cc1ccc(S(=O)(=O)ON=C2CCCc3occc32)cc1 | 3 | . | . | . | .
OC[C@@H]1[C@@H](c2ccc(F)cc2)C(c2cccc(Cl)c2)=NN1c1ccccc1 | i | 0 | 27* | 2 | -30
Cc1nn(-c2ccccc2)c(N2CCCC2)c1C=NNC(=O)c1cc(-c2cccs2)nc2ccccc12 | -7 | . | . | . | .
CC(=O)Nc1ccc(C(=O)c2ccccc2)cc1 | 5 | 11 | 13* | 1 | 0
Cc1cccc2sc(NC(=O)CNS(=O)(=O)c3ccc(Br)s3)nc12 | 4 | -5 | 11* | -4 | -4
O=C(OCC(=O)N1CCN(c2ccccc2)CC1)c1ccccn1 | 1 | -9 | -1 | -3 | 3
CC(C)=CCc1c(O)c(CC=C(C)C)c2c(c1O)C(=O)CC(c1ccc(O)cc1)O2 (stereo not drawn) | 5 | 4 | 15* | 12 | 2
COc1ccccc1N(CC(=O)NN=C(C)c1ccccc1O)S(=O)(=O)c1ccc(C)cc1 | 2 | . | . | . | .
COc1cc(/C=C2/SC(=S)N(Cc3ccccc3)C2=O)ccc1O | 7 | 12 | 20* | -3 | -29
SMILES | UCH37 DUB inh | ATG4B inhibitor | GRIN3A LBD mod | NadD inh | SENP1 inh
CCOC(=O)c1nc(C)nc(Sc2n[nH]c(-c3cc(C(F)(F)F)cc(C(F)(F)F)c3)n2)c1C | 3 | -7 | 13* | -3 | 0
Cc1ccc(NC(=S)NNc2ncc(C(F)(F)F)cc2Cl)cc1 | 1 | 9 | -5 | -4 | 3
CCc1ccc2c(Cl)c(C(=O)N/N=C/c3c[nH]c4ccccc34)sc2c1 | . | 4 | 24* | 26 | -16
C#CCOCCOCCOCCNc1nc(N2CCN(C(=O)CCCCCCCCCCNC(=O)[C@H](CCCCN)n3cc(CCO)nn3)CC2)nc(N2CCN(C(=O)CCCCCCCCCCNC(=O)[C@H](CCCN=C(N)N)n3cc(C[C@@H](C)CC)nn3)CC2)n1 | 10 | 70* | 26* | 44* | -4
O=C(CCCN1C(=O)/C(=C/c2ccccc2)SC1=S)Nc1cccc(O)c1 | 4 | 2 | 12* | 10 | 3
COc1ccc(C2CC(C(C)(C)C)=NN2c2ccc(S(N)(=O)=O)cc2)cc1 (stereo not drawn) | -3 | 7 | -5 | -4 | 2
Cn1cnnc1SCc1ccc(C(=O)N=Nc2c(O)n(Cc3ccc(Cl)cc3)c3ccccc23)cc1 | 8 | -29 | -4 | 35* | 2
COc1ccc(O)c(/C=N/NC(=S)NCCc2ccccc2)c1 | . | -1 | 36* | 3 | -27
O=C1C(Cc2ccccc2)Nc2ncnc(N3CCCCC3)c2N1Cc1ccc(Cl)cc1 (stereo not drawn) | -2 | -4 | -4 | 36* | -34
COc1ccc(C(=O)Nc2ccc(NC(=O)c3cccs3)cc2)cc1Cl | 4 | 6 | 34* | 16 | 0
Cc1ccccc1OCC(=O)O/N=C(\N)Cc1ccc(Cl)cc1 | . | 6 | -1 | -10 | 4
CC(Oc1cccc(Cl)c1)C(=O)Nc1cc(Cl)ccc1N1CCOCC1 (stereo not drawn) | -1 | 7 | 21* | 0 | 2
COc1ccc(C(C)=NNc2ccc([N+](=O)[O-])cc2S(=O)(=O)Nc2ccccc2C(=O)O)c(OC)c1 | 18 | 36 | 9 | 17 | -29
COc1ccc(OC)c(Nc2nc(-c3ccccc3O)nc3ccccc23)c1 | 6 | -1 | -3 | -1 | 10
Cc1nc(Nc2ccccc2)c2oc3ccc(Cl)cc3c2n1 | -176 | -3 | 16* | 1 | -2
C#CCOCCOCCOCCNc1nc(N2CCN(C(=O)CCCCCCCCCCNC(=O)[C@H](CCCCN)n3cc(CCO)nn3)CC2)nc(N2CCN(C(=O)CCCCCCCCCCNC(=O)[C@H](CCCCN)n3cc(CCO)nn3)CC2)n1 | . | -1 | 0 | 9 | -13
COc1ccc(-c2cc(C)nc(SCc3cccc(C(=O)O)c3)n2)cc1 | 5 | 10 | -1 | 7 | 2
FC(F)Oc1ccc(NC(=S)NCc2ccccc2)cc1 | 3 | 25 | 4 | -2 | 3
COC(=O)[C@H](CCSC)NC(=O)Nc1ccc(C)cc1 | 1 | 0 | 11* | 3 | 3
O=C(Nc1cc2c(cc1Cl)OCCO2)c1ccco1 | 3 | -3 | -1 | 4 | 2
Cc1cc(-c2ccccc2)nc(N/N=C/c2ccc([N+](=O)[O-])cc2)n1 | . | -12 | 24* | 9 | -5
Cc1cccc(C)c1Nc1nnc(SCc2nc3ccccc3c(=O)[nH]2)s1 | -5 | -2 | 32* | 3 | -15
COc1ccc(Nc2nc(-c3ccccc3O)nc3ccccc23)cc1 | 4 | 7 | 34* | 8 | 3
CCc1oc(C(=O)O)cc1CN(CC)CC | 1 | 0 | 2 | -1 | 2
Cc1ccc(NC(=O)Nc2ccc3c(c2)C(=O)OC3)cc1Cl | 5 | -3 | 24* | -1 | 1
COC(=O)c1cccc(NC(=O)COc2cccc([N+](=O)[O-])c2)c1 | 33* | 3 | 2 | -1 | 0
CN(C)c1ccc(C=NN2CCN(c3ccccn3)CC2)cc1 | 9 | . | . | . | .
O=C(Nc1ccc2oc(=O)ccc2c1)c1ccc2ccccc2c1 | -9 | -18 | 34* | -3 | 1
COc1cccc(NC(=O)CC2SC(=NS(=O)(=O)c3ccccc3)N(c3ccccc3)C2=O)c1 (stereo not drawn) | 3 | . | . | . | .
O=C1c2ccccc2C(=O)N1N(c1ccccc1)c1ccccc1 | 2 | 2 | 16* | -11 | -3

Source: PubChem BioAssay
